These results are taken from ChEMBL document CHEMBL4834479, “Discovery of the first chemical tools to regulate MKK3-mediated MYC activation in cancer” (Bioorg Med Chem, 2021).

Active and inactive are the calls of the source. The rule behind the calls is not given here.

In assay [1] the target is T1, MAP2K3/Myc proto-oncogene protein (Homo sapiens) (UniProt P46734+P01106). As to the kind of experiment: Disruption of interaction between human recombinant GST-tagged MKK3/VF-tagged MYC expressed in HEK293T cells at 20 uM measured after 2 hrs by TR-FRET assay. Format: cell-based. A general note: Time-resolved FRET reads energy transfer from a long-lived donor to a nearby acceptor.
T1 sequence (P01106 whole entry, looked up, one chain of several): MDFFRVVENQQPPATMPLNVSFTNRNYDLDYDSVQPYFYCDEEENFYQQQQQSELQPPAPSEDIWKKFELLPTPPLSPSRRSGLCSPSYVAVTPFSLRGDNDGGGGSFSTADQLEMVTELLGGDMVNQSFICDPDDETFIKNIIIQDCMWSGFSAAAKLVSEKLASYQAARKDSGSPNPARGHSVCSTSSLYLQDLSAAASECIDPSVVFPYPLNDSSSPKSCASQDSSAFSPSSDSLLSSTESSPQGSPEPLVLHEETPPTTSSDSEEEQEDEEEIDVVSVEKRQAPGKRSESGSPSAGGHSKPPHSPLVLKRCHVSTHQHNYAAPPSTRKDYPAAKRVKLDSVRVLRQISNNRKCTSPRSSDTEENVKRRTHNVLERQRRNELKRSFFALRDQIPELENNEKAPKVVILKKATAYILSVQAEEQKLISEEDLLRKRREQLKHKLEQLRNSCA

The target in assay [2] is T2, MAP2K3/Myc proto-oncogene protein (Homo sapiens, UniProt P01106+P46734). Kind of assay: Disruption of interaction between human recombinant GST-tagged MKK3/VF-tagged MYC expressed in HEK293T cells measured after 2 hrs by TR-FRET assay. It is filed as cell-based.
T2 sequence (P01106 whole entry, one chain of several): as the sequence (P01106 whole entry, looked up, one chain of several) above
For assay [3], the target named is T1, MAP2K3/Myc proto-oncogene protein (Homo sapiens). As to the kind of experiment: Disruption of MKK3/MYC protein-protein interaction in human MDA-MB-468 cells assessed as decrease in PDL1 level at 1 to 20 uM measured by western blot assay. Format: cell-based. Particulars: dose 1-20 µM. Background: In western blotting, separated proteins are transferred to a membrane and probed.

The target is the same in assay [4]. Kind of assay: Disruption of interaction between human recombinant GST-tagged MKK3 expressed in HEK293T cells/MYC in human HCT116 cells incubated for 30 mins by GST pull-down assay. It is filed as cell-based. As to conditions: dose 2-5 µM.
For assay [5] the target is unchanged. As to the kind of experiment: Disruption of MKK3/MYC protein-protein interaction in human MDA-MB-468 cells transfected with VF-tagged MKK3 assessed as inhibition of MYC transcriptional activity measured after 12 hrs by […] reporter assay. It is filed as cell-based. As to conditions: dose 0.5-5 µM. In outline: (§1)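 Cells were transfected with Venus-Flag-MKK3 or Venus-Flag vector plus a firefly luciferase reporter carrying three MYC E-box sites (or a mutant E-box control) and a Renilla normalization vector. Compound in DMSO (0.5–5 µM, 0.1% DMSO final) was added 36 h post-transfection and cells were incubated 12 h more. Dual-luciferase read-out: firefly/Renilla ratio, then wild-type over mutant E-box fold.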
In general terms: A reporter such as luciferase makes a cellular process visible.

Assay [6] deals with HCT-116. As to the kind of experiment: Inhibition of cell migration in human HCT-116 cells at 0.75 to 3 uM by scratch wound healing assay. As to conditions: dose 0.75-3 µM, TDE = time-dependent effect. It is filed as functional, cell-based.
Assay [7] concerns the target T1, MAP2K3/Myc proto-oncogene protein (Homo sapiens). Kind of assay: Disruption of MKK3/MYC protein-protein interaction in human HCT-116 cells assessed as decrease in CDK4 level at 0.5 to 10 uM measured by western blot assay. It is filed as cell-based. Particulars: dose 0.5-10 µM.
In assay [8] the target is T2, MAP2K3/Myc proto-oncogene protein. As to the kind of experiment: Disruption of interaction between human recombinant GST-tagged MKK3 (1 to 210 residues)/VF-tagged MYC expressed in HEK293T cells measured after 2 hrs by TR-FRET assay. Format: cell-based.
For assay [9], the target named is T1, MAP2K3/Myc proto-oncogene protein (Homo sapiens). As to the kind of experiment: Disruption of MKK3/MYC protein-protein interaction in human HCT-116 cells assessed as decrease in PDL1 level at 0.5 to 10 uM measured by western blot assay. Format: cell-based. As to conditions: dose 0.5-10 µM.
Assay [10] addresses c-Myc/c-Max (Homo sapiens) (UniProt P01106+P61244). As to the kind of experiment: Disruption of interaction between human recombinant GST-tagged MAX/VF-tagged MYC expressed in HEK293T cells at 50 uM incubated for 30 mins by GST pull-down assay. It is filed as cell-based. In outline:
(§2)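 GST- and Venus-Flag-tagged human proteins were co-expressed in HEK293T cells for 48 h and lysed in 1% NP-40 buffer (HEPES pH 7.5) at 4 °C. Cleared lysates were pre-incubated 30 min with 50 µM compound or DMSO, then 75 min with glutathione sepharose. Beads were washed three times, eluted in SDS loading buffer, and analysed by Western blot.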

The target of assay [11] is T1, MAP2K3/Myc proto-oncogene protein (Homo sapiens). As to the kind of experiment: Disruption of MKK3/MYC protein-protein interaction in human MDA-MB-468 cells assessed as decrease in CDK4 level at 1 to 20 uM measured by western blot assay. It is filed as cell-based. As to conditions: dose 1-20 µM.
For assay [12], the system named is HCT-116. Kind of assay: Inhibition of cell migration in human HCT-116 cells assessed as relative wound density at 3 uM measured after 18 hrs by scratch wound healing assay (reference value: 20%). Format: functional. Details: scale not given: the % may be the effect or the level left. In outline:
(§3)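 Confluent HCT116 monolayers were wounded, washed with fresh medium, and given medium with compound at set concentrations or DMSO. Live-cell imaging scanned every 2 h over 18 h, with relative wound density as the read-out. Four replicates were run.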

The target in assay [13] is T1, MAP2K3/Myc proto-oncogene protein (Homo sapiens). Kind of assay: Disruption of MKK3/MYC protein-protein interaction in human MDA-MB-468 cells assessed as decrease in MYC level at 1 to 20 uM measured by western blot assay. Format: cell-based. As to conditions: dose 1-20 µM.
Assay [14] has the same target. Kind of assay: Disruption of interaction between human recombinant GST-tagged MKK3/VF-tagged MYC expressed in HEK293T cells at 50 uM incubated for 30 mins by GST pull-down assay. Format: cell-based. In outline: as §2
For assay [15], the target named is T2, MAP2K3/Myc proto-oncogene protein. As to the kind of experiment: Disruption of interaction between human recombinant GST-tagged MKK3/His-tagged MYC HLH LZ domain measured after 2 hrs by TR-FRET assay. It is filed as protein assay.
Assay [16] concerns the target T1, MAP2K3/Myc proto-oncogene protein (Homo sapiens). As to the kind of experiment: Disruption of MKK3/MYC protein-protein interaction in human HCT-116 cells transfected with VF-tagged MKK3 assessed as inhibition of MYC transcriptional activity at 0.5 to 2 uM measured after 12 hrs by […] reporter assay. Particulars: dose 0.5-2 µM. Format: cell-based. In short, it runs like this:
as §1

For assay [17], the system named is HCT-116. Kind of assay: Cytotoxicity against human HCT-116 cells assessed as reduction in cell viability measured after 72 hrs by Alamar blue assay. Format: functional, cell-based. As to conditions: HCT-116, 72 h. In outline:
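HCT116 cells in DMEM with 10% FBS at 37 °C, 5% CO2, seeded and treated next day with compound or DMSO. After 72 h, CellTiter-Blue reagent was added for 2 h at 37 °C and fluorescence read at 560 ex/590 em. Background came from medium-only wells, and viability was taken relative to DMSO control.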

A further assay has as its system HEK293T. As to the kind of experiment: Disruption of interaction between human recombinant GST-tagged MKK3/VF-tagged p38 expressed in HEK293T cells at 50 uM incubated for 30 mins by GST pull-down assay. It is filed as cell-based. In short, it runs like this:
as §2

Assay [18] concerns the target T3, Dual specificity mitogen-activated protein kinase kinase 3 (Homo sapiens) (UniProt P46734).
T3 sequence (whole entry): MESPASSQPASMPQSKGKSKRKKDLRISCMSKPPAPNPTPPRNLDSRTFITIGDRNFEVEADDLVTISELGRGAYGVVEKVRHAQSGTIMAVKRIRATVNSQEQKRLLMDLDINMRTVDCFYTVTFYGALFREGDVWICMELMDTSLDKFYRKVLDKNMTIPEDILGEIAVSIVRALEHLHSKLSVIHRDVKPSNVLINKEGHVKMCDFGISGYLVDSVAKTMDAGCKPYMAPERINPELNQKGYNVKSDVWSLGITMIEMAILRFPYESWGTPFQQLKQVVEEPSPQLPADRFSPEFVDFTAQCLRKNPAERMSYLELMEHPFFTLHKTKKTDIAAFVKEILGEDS
As to the kind of experiment: Inhibition of MKK3 in human HEK293T cells assessed as inhibition of p38 phosphorylation by western blot analysis. It is filed as cell-based.

In assay [19] the test system is HCT-116. Kind of assay: Inhibition of cell migration in human HCT-116 cells measured after 18 hrs by scratch wound healing assay. Format: functional, cell-based. As to conditions: dose 0.75-3 µM. In short, it runs like this: as §3
Another assay has as its system MDA-MB-468. As to the kind of experiment: Inhibition of Renilla luciferase activity expressed in human MDA-MB-468 cells assessed as decrease in luminescence at 10 uM measured after 12 hrs by luminescence assay. It is filed as cell-based. In short, it runs like this:
(§4)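 Renilla luciferase luminescence was compared between cells treated with 10 µM compound and DMSO control, within the dual-luciferase MYC reporter set-up, using a 12 h compound incubation.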

The target in assay [20] is T1, MAP2K3/Myc proto-oncogene protein (Homo sapiens). Kind of assay: Disruption of MKK3/MYC protein-protein interaction in human HCT-116 cells assessed as decrease in MYC level at 0.5 to 10 uM measured by western blot assay. Format: cell-based. Particulars: dose 0.5-10 µM.
The test system of assay [21] is HCT-116. As to the kind of experiment: Inhibition of Renilla luciferase activity expressed in human HCT-116 cells assessed as decrease in luminescence at 10 uM measured after 12 hrs by luminescence assay. It is filed as cell-based. In outline:
as §4

For assay [22], the target named is T1, MAP2K3/Myc proto-oncogene protein (Homo sapiens). Kind of assay: Disruption of interaction between human recombinant GST-tagged MKK3/VF-tagged MYC expressed in HEK293T cells up to 100 uM measured after 2 hrs by TR-FRET assay. It is filed as cell-based. As to conditions: dose microM <=100, time 2.0 hrs.
Assay [23] deals with DNA (cytosine-5)-methyltransferase 1 (Homo sapiens, UniProt P26358). As to the kind of experiment: Inhibition of DNMT (unknown origin) by densitometric analysis.
Chain of DNA (cytosine-5)-methyltransferase 1 (P26358 whole entry): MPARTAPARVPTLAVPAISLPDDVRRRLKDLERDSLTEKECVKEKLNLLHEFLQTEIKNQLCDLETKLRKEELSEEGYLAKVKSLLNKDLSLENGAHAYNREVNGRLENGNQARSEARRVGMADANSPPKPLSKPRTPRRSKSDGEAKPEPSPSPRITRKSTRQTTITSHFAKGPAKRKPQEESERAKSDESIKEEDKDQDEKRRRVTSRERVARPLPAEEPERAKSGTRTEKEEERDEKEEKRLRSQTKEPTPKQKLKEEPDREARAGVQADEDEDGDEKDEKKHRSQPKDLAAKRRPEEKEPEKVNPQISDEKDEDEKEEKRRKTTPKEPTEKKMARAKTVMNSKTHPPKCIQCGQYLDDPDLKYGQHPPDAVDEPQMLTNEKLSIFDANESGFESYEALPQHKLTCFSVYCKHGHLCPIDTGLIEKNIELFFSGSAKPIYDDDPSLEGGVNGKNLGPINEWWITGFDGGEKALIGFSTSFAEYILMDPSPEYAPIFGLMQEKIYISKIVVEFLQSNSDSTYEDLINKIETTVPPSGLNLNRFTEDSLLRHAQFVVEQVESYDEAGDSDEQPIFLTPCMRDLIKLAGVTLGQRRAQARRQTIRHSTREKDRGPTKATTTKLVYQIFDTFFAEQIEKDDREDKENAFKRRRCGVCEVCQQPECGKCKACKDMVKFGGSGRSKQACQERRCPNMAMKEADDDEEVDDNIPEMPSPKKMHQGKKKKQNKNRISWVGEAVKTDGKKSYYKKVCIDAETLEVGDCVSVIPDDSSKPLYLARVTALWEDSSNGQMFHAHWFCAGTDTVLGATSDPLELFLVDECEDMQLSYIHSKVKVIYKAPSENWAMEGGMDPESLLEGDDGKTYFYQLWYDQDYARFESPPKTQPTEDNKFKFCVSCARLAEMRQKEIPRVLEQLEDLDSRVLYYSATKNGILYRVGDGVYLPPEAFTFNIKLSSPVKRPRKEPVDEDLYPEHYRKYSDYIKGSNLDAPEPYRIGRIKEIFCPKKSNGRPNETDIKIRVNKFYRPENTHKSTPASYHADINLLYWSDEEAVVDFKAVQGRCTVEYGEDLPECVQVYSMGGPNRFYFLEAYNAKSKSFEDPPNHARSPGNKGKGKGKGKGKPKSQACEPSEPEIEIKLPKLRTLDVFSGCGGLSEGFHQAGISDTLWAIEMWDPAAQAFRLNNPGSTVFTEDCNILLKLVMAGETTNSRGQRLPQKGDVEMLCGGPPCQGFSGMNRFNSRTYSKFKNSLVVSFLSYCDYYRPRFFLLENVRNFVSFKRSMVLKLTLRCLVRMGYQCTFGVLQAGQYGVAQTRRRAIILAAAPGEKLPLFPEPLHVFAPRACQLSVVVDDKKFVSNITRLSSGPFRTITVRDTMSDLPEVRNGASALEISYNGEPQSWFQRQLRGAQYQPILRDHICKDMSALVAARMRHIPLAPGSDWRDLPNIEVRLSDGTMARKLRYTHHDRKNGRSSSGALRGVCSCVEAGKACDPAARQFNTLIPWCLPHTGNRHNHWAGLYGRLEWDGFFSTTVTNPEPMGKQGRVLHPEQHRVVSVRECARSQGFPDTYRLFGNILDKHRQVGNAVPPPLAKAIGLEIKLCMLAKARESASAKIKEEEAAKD

Chain of c-Myc/c-Max (Homo sapiens) (P01106 whole entry): as the sequence (P01106 whole entry, looked up, one chain of several) above
Chain of c-Myc/c-Max (Homo sapiens) (P61244 2-160 partner limits assumed): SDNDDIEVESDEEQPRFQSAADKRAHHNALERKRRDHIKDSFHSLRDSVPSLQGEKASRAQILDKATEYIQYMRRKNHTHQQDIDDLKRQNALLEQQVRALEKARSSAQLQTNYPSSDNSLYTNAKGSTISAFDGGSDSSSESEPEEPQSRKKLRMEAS

What is called inhibition is how much of the control response was suppressed. Broadly, the IC50 is the point on the concentration scale where inhibition reaches its midpoint. As for `O=C(O)C1=CC(=C(c2ccc(O)c(C(=O)O)c2)c2ccc(O)c(C(=O)O)c2)C=CC1=O` [AURINTRICARBOXYLIC ACID], in assay [1], the inhibition was 58%. Further, the IC50 in assay [2] was 14.1 µM.
As to `CC(C)c1cc(C(C)C)c(CC(=O)NS(=O)(=O)Oc2c(C(C)C)cccc2C(C)C)c(C(C)C)c1` [AVASIMIBE], the 50% inhibitory concentration (IC50) in assay [2] was found to be 63.9 µM.
As to `Cc1cc(Nc2ccc(NC(=O)c3ccc(Nc4ccnc5ccccc45)cc3)cc2)nc(N)n1`, the result in assay [3], in assay [7], in [9], in assay [11], in [13] and in assay [14] was Active. Further, the outcome in assay [20] was Active. Besides, the Activity entry is “Dose-Dependent Effect” in [4], “Dose-Dependent Effect” in assay [5], 8% with HCT-116 [12] and “Dose-Dependent Effect” in [16]. In addition, the inhibition result is “Tde” in the assay on HCT-116 [6], 37% in assay [1] and “Dose-Dependent Effect” in the assay on HCT-116 [19]. Further, the IC50 in [8] stood at 3.8 µM; in [15], 9.67 µM; in the assay with HCT-116 [17], 3.2 µM; in assay [2], 8.46 µM. The result (in assay [10]; in the assay on HEK293T) was inactive. The inhibition result (in assay [18]; with MDA-MB-468; in the assay on HCT-116 [21]) was “inactive” throughout.
With `Cc1cc2c(C(C)C)c(O)c(O)c(C=O)c2c(O)c1-c1c(C)cc2c(C(C)C)c(O)c(O)c(C=O)c2c1O`, the outcome in assay [22] was inactive. Moreover, the inhibition in assay [1] was 31%.
Consider `O=C(O)[C@H](Cc1c[nH]c2ccccc12)N1C(=O)c2ccccc2C1=O`, for which the midpoint of inhibition in assay [23], the IC50, lay at 115 nM. For the same compound, the outcome in [22], in [7], in assay [9], in [16] and in assay [20] was inactive.
